A selection: hits, their analogues and other compounds. The true share with any hit is near 1.3%.
Hep lipid drop – hepatic lipid droplet formation modulation | AML12 mouse hepatocytes, oleate lipid droplets, BODIPY imaging | inhibition, % at 6.5 µM | actives 0.4% (n = 240,000) | AID 1656;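 active means lipid droplet intensity inhibited by at least 50%, with more than 500 cells counted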
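Technique: fluorescence imaging, 20x objective, two fields per well / Assay system: AML12 hepatocytes (mouse) / Measure: % inhibition of lipid droplet signal / Doses: 6.5 µM single-point dosing / Incubation: overnight exposure / Reagent: 100 µM oleic acid challenge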
GRK2 inh – blocks RNA aptamer binding to human GRK2; P25098; bead flow cytometry, FAM-aptamer displacement from GRK2; inhibition of aptamer binding, % at 10 µM; actives 0.59% (n = 330,000); AID 488847;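 active means inhibition of aptamer binding above 40%, roughly 3 SD of noise, on plates passing a quality check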;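 further: median bead fluorescence of bound FAM aptamer so fluorescent compounds give negative values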
GASC-1 inh – human JMJD2C demethylase inhibition; GST-JMJD2C(1-420) H3K9me3 demethylation, DELFIA europium; inhibition, % at 2.35 µM; actives 0.069% (n = 330,000);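 active means more than half of a compound's replicate wells show inhibition beyond 50%, single wells judged on their own value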;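 further: signal counts dimethyl H3K9 product captured on neutravidin plate; 0% = median of DMSO wells and 100% = 0.3 times that DMSO median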
procasp3 activ – activates human procaspase-3. activation, % at 8.5 µM. P42574. recombinant procaspase-3 D3A, Ac-DEVD-pNA absorbance 405 nm. actives 0.11% (n = 330,000). AID 463141;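 active means activation above the mean of all tested compounds plus 3 SD, cut at about 21% in these data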;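 further: 0% = DMSO alone and 100% = DMSO wells spiked with extra 5 µM PC-3 D3A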
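Test system: Procaspase-3 D3A mutant, all three cleavage aspartates alanine | Dosing: Single dose, 8.5 µM nominal compound, 0.8% DMSO | Schedule: 1 h preincubation, 2 h reaction | Technique: 405 nm absorbance of p-nitroaniline, reads at 0 and 120 min | Repeats: One well per compound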
VLA-4 inh – inhibition in a human VLA-4 binding assay; VLA-4 expressing cells, ligand binding flow cytometry; P13612; inhibition, % (about 7 µM as worked out from the volumes in the protocol); actives 0.2% (n = 330,000); in the data active means inhibition above about 50%
Target sequence (P13612 whole entry, looked up): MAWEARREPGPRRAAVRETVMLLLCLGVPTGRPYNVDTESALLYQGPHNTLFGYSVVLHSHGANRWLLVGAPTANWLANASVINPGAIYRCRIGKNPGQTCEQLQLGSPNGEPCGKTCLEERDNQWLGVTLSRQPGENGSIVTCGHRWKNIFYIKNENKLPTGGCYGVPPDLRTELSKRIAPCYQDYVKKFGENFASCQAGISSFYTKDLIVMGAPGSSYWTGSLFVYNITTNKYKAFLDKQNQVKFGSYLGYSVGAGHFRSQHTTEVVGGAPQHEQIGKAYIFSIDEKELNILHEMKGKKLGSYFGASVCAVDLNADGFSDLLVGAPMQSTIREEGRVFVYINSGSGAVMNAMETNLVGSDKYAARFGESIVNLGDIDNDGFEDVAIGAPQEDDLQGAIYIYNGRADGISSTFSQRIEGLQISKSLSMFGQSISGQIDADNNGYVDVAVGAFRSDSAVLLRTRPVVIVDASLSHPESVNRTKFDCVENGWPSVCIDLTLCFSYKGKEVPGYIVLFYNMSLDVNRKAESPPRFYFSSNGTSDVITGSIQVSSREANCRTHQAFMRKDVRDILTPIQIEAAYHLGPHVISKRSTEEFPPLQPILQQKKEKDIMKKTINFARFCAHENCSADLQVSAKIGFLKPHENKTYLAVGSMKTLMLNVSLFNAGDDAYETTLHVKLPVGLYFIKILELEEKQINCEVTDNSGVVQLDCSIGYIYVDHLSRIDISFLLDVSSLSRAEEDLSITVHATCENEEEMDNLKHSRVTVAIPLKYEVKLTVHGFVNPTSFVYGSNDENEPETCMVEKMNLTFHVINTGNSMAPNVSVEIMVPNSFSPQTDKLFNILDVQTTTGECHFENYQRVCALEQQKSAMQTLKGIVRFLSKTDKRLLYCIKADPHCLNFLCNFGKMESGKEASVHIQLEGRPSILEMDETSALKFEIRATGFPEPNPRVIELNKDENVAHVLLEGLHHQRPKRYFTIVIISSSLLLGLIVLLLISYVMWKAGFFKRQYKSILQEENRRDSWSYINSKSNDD
proCasp7 act – activates human procaspase-7, counter-screen for procaspase-3 activators; P55210; recombinant procaspase-7, Ac-DEVD-pNA absorbance 405 nm; D23A/D198A/D206A triple mutant, cannot self-cleave; scale: DMSO 0, 5 µM enzyme 100; activation, % at 8.5 µM; actives 0.093% (n = 330,000);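 active means percent activation above the screen-wide mean plus 3 SD, cut at about 25% in these data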
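Test system: Procaspase-7 triple mutant (PC-7 D3A). Also added: Ac-DEVD-pNA substrate, 400 µM as added. Schedule: 1 h enzyme–compound preincubation and 2 h substrate reaction, both 25 °C. Signal: p-Nitroaniline absorbance at 405 nm, read at 0 and 120 min. Control set: low DMSO alone, high DMSO plus 5 µM PC-7.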
VLA-4 mod pick – confirmation of allosteric modulators of human VLA-4 integrin. actives 2% (n = 1,300). shares compounds with VLA-4 inh. U937 cells, HUTS-21 LIBS mAb binding, flow cytometry; LDV ligand present at threefold Kd. inhibition, % at 6.7 µM. AID 2813; in the data active means inhibition above about 40%;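 further: 0% = ligand without compound and 100% = no ligand background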
* marks the source's active call; other numbers are inactive results; i = inactive; nt = not tested or not shown.

SMILES	Hep lipid drop	GRK2 inh	GASC-1 inh	procasp3 activ	VLA-4 inh	proCasp7 act	VLA-4 mod pick
CCOc1cccc(N2C(=O)CC(N(CCc3ccc(OC)c(OC)c3)C(=O)CC)C2=O)c1 (stereo unspecified)	3	0	6	0	7	1	-8
O=C(COC(=O)c1c(F)cccc1Cl)NCC1CCCCC1	nt	0	3	0	-3	11	6
O=C(Nc1cccc(Br)c1)c1cc(=O)c2ccccc2o1	14	0	-2	-1	3	9	nt
COc1cccc(NC(=O)COC(=O)/C=C/c2ccc(Cl)cc2Cl)c1	-1	15	-5	5	0	-7	nt
CC(C)CCNC(=O)C1CCN(c2nnc(-n3cccc3)s2)CC1	-9	3	6	-4	-4	-3	nt
O=C(NNC(=O)c1ccco1)c1ccc(NS(=O)(=O)c2cccs2)cc1	nt	0	-12	0	-7	2	nt
Cc1cc(C)cc(C(=O)NCC(=O)NNC(=O)CSc2ccccc2F)c1	nt	2	11	5	-7	7	nt
O=C1C2C3C=CC(c4ccccc4)(C2C(=O)N1c1cccc(Cl)c1)C1C(=O)N(c2cccc(Cl)c2)C(=O)C31 (stereo unspecified)	-1	2	-9	3	57*	3	6
CCOC(=O)c1c(N2C(=O)C=CC2=O)sc(C)c1C	-20	0	-4	-23	50*	-24	32
O=C(O)C1(O)C[C@H](O)C(O)[C@@H](O)C1 (stereo partly specified)	nt	1	nt	2	50*	8	1
Cc1cc(NC(=O)Cn2c(=O)oc3ccccc32)no1	nt	0	-2	0	4	10	0
COc1ccc(CCNC(=O)C2CCN(C(=O)c3ccc(Cl)cc3)CC2)cc1OC	-20	1	3	7	-3	4	nt
CC1Cc2ccccc2N1C(=O)Cn1cnc2c1c(=O)n(C)c(=O)n2C (stereo unspecified)	-4	0	-10	-6	-13	-4	nt
Cc1ccc(NC(=O)C2CCN(C(=O)c3ccc(Cl)cc3)CC2)nc1	nt	1	4	7	7	9	0
COc1cnc(NS(=O)(=O)c2ccc(N)cc2)nc1	10	0	-22	0	59*	2	1
c1ccc(CCNCCCOc2cccc3ccccc23)cc1	-10	0	-8	1	7	3	nt
Cn1c(=O)c2c(nc3n2CC(O)CN3c2ccccc2)n(C)c1=O (stereo unspecified)	nt	1	-35	11	2	10	nt
COc1ccc(Cl)cc1NC(=O)CN(C)C(=O)CCc1nc2ccccc2c(=O)[nH]1	nt	0	7	-2	-2	7	nt
O=C(c1ccccc1)c1ccc2nc(N3CCN(C(=O)c4ccco4)CC3)c3nncn3c2c1	nt	3	-13	-2	55*	2	-5
Cc1nn(-c2cc(N3CCOCC3)ccc2N)c(=O)c2ccccc12	-8	2	7	1	64*	-4	1
COCCCn1[nH]c2c3c(ccc2c1=O)C(=O)c1ccccc1C3=O	3	3	3	5	92*	3	-1
COc1cccc(N2CCN(C(=O)c3ccc(Cl)c(NC4=NC5CS(=O)(=O)CC5S4)c3)CC2)c1 (stereo unspecified)	10	0	0	4	0	1	0
COc1ccc(-c2cc(C(=O)N3CCN(c4ncccn4)CC3)c3ccccc3n2)c(OC)c1	-11	1	-3	0	18	3	nt
CN1C(=O)C(C)(C)c2cc(S(=O)(=O)NCc3ccc(Cl)cc3)ccc21	-14	0	-3	4	0	3	0
Cc1cc(NC(=O)CSc2nc(C)c(C)n2CC(C)C)no1	nt	0	-3	-3	10	-6	nt
SMILES	Hep lipid drop	GRK2 inh	GASC-1 inh	procasp3 activ	VLA-4 inh	proCasp7 act	VLA-4 mod pick
O=C(c1ccco1)c1cn(CC(=O)N2CCCCCC2)c2ccccc12	-14	0	-10	0	18	0	nt
Cc1ccc(S(=O)(=O)N2[C@@H](c3ccc(Br)cc3)C(C(=O)O)=C[C@H]2C(C)(C)C)cc1	nt	3	5	10	52*	5	-1
COc1cccc(NC(=O)Cc2ccccc2)c1	nt	0	15	7	28	-1	nt
COc1cc2c(cc1OC)CN(CC(=O)Nc1ccc(C)cc1)CC2	nt	2	5	-3	-4	2	nt
COc1ccc(C(=O)N2CCC(C(=O)Nc3ccc(OC)c(OC)c3)CC2)cc1	nt	1	-8	1	6	2	-1
COc1ccc(-c2ccc(=O)n(Cc3c(F)cccc3Cl)n2)cc1	nt	4	5	-3	-6	0	nt
C[C@H]1COC(=O)[C@H](CC(=O)OC(C)(C)C)C/C=C\C[C@@H](CC(=O)NCCO)C(=O)N1	nt	1	-9	2	-3	2	nt
COC(=O)c1ccc(NC(=O)CN(c2ccc(C)cc2)S(=O)(=O)c2c(C)nn(C)c2C)cc1	1	0	0	-4	4	2	4
CC(OC(=O)C(C)N1C(=O)C2C3C=CC(C4CC34)C2C1=O)C(=O)c1ccccc1 (stereo unspecified)	-22	0	1	9	58*	6	-12
CCC(C)c1ccc(N(CC(=O)NC(C)(C)C)C(=O)CNC(=O)c2cccs2)cc1 (stereo unspecified)	-5	6	2	6	-8	-1	nt
COc1ccc(NC(=O)CSc2nc3ccccc3nc2N2CCOCC2)cc1	22	0	-12	7	10	4	nt
C/C(=N\NC(=O)CSCc1cccc(Br)c1)c1ccc([N+](=O)[O-])cc1	nt	3	3	4	51*	-7	7
O=C(COc1ccc(Cl)cc1Cl)N1CCN(c2ccccn2)CC1	-3	1	36	6	9	6	nt
COc1ccc(NC(=O)Cn2cc(C(C)=O)c3ccccc32)cc1	-20	1	-1	-4	7	5	3
O=C1NN(c2ccccc2)C(=O)/C1=C/c1cccs1	-4	2	20	3	41	-1	-5
CCOc1ccc(S(=O)(=O)NC2CCCC2)cc1C	-7	0	-3	-2	18	13	nt
COc1ccc(Cc2nc3ccc(S(N)(=O)=O)cc3[nH]2)cc1OC	-1	6	-3	0	102*	1	-1
O=[N+]([O-])c1ccccc1N/N=C\c1ccccc1F	49	1	3	9	20	10	nt

Source: PubChem (several laboratories)
